This note sets out measurements from ChEMBL document CHEMBL5034012, “Procainamide-SAHA Fused Inhibitors of hHDAC6 Tackle Multidrug-Resistant Malaria Parasites” (J Med Chem, 2021).

A short description of data set [1]: Microsomal stability in human liver microsomes assessed as parent compound remaining after 1 hrs. In kind it is ADME, Microsome. The following applies: read-out: Stability. On the technique in general: Microsomes from liver hold many membrane-bound enzymes, among them those of drug oxidation.
For data set [2], the target named is Histone deacetylase 2 (Homo sapiens, UniProt Q92769). Description: Inhibition of human recombinant HDAC2 using Tosyl-Gly-ProLys(Ac)-AMC as substrate measured after 60 mins by fluorescence assay.
Sequence of Histone deacetylase 2 (Q92769 whole entry): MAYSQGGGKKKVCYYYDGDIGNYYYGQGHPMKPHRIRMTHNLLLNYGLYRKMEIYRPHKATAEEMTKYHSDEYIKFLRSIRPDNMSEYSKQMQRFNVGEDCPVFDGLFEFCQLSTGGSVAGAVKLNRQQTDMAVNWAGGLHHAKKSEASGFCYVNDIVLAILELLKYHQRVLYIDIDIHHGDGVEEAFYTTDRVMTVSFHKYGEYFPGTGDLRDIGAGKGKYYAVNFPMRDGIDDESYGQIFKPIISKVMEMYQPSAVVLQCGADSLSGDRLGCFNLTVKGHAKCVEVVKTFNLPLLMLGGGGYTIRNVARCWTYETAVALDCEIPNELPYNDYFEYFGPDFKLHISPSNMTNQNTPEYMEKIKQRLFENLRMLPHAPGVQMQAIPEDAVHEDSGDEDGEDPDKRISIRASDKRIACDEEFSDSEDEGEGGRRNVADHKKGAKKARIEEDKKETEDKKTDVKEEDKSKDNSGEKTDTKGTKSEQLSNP
Data set [3] relates to Plasmodium falciparum. Description: Antiplasmodial activity against asynchronous asexual culture of Plasmodium falciparum NF54 assessed as parasite growth inhibition. In kind it is functional, organism-based. In a few lines: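 Asynchronous asexual NF54 cultures exposed to 7-point, 2-step serial dilutions starting at 500nM. DHA served as positive control, DMSO as negative. IC50 interpolated from three independent experiments run in triplicate.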

Data set [4] in a line: Microsomal stability in rat liver microsomes assessed as parent compound remaining after 1 hrs. In kind it is ADME, Microsome. To be noted: read-out: Stability.
Data set [5] is described as follows: Inhibition of Plasmodium falciparum NF54 HDAC using extract measured after 60 mins by fluorescence assay.
Data set [6] in a line: Stability in rat plasma assessed as parent compound remaining after 2 hrs. In kind it is ADME, cell-free. The following applies: read-out: Stability.
Data set [7] concerns Plasmodium falciparum. Description: Antiplasmodial activity against Plasmodium falciparum stage IIb-III gametocytes assessed as abnormal morphology by measuring fragile like extensions at highest concentration measured after 72 hrs using Geimsa staining based assay. In kind it is functional. A digest of the protocol: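 Day-4 stage IIb-III gametocytes (asexuals removed by N-acetyl glucosamine), about 1% gametocytemia at 2% hematocrit, treated 72h at 10, 5, 1 or 0.5 µM against 0.1% DMSO. Then washed and recultured with daily medium changes. Morphology and parasitemia scored daily on Giemsa-stained thin smears.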

The subject of data set [8] is Plasmodium berghei. Description: Antimalarial activity against Plasmodium berghei infected in C57BL/6 mouse cerebral malaria model infected with assessed as growth reduction at 20 mg/kg, ip bid measured after 4 days. It is filed as functional, organism-based. To be noted: time 4.0 day. A digest of the protocol:
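Female C57BL/6 mice, 6 weeks old, infected i.p. with 10⁵ iRBC of GFP-expressing P. berghei ANKA. Treatment began 2h post-infection: i.p. 20mg/kg twice daily for 4 days, vehicle controls alongside; chloroquine 25mg/kg daily as positive control. Hydrochloride salt used. Parasitemia read daily by flow cytometry of 200,000 RBCs and confirmed on Giemsa smears. Mortality followed for 10 days. Single experiment, 5 mice per group.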

Data set [9] has as its system HL-60. Description: cells. In kind it is functional, cell-based. The following applies: Homo sapiens, HL-60, 72 h.
Data set [10] in a line: Stability in human plasma assessed as parent compound remaining after 2 hrs. It is filed as ADME, cell-free. The following applies: read-out: Stability.
In data set [11] the test system is Plasmodium berghei. Description: Antimalarial activity against Plasmodium berghei infected in C57BL/6 mouse cerebral malaria model infected with assessed as increase in mouse survival days at 20 mg/kg, ip bid. It is filed as functional, organism-based. A digest of the protocol: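 Female C57BL/6 mice, 6 weeks old, infected i.p. with 10⁵ iRBC of GFP-expressing P. berghei ANKA. Dosing i.p. started 2h post-infection and ran 4 days: hydrochloride salt at 20mg/kg twice daily, vehicle control, or chloroquine 25mg/kg daily. Parasitemia measured daily by flow cytometry of 200,000 RBCs and confirmed by Giemsa smears. Parasitemia and mortality followed 10 days; n=5 mice/group, single experiment.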

The test system of data set [12] is Plasmodium falciparum. In words: Antiplasmodial activity against Plasmodium falciparum 3D7 assessed as DNA damage in trophozoite stage measured upto 72 hrs using Geimsa stain based parasite reduction rate assay. In kind it is functional, organism-based. The following applies: time hrs <=72.
Data set [13] deals with Plasmodium falciparum. In words: Antiplasmodial activity against Plasmodium falciparum NF54 assessed as reduction in growth in intraerythrocytic development cycle at 3 to 10 times of IC50 concentration incubated for 24 to 36 hrs measured after 72 hrs of post synchronization by SYBR Green 1 assay. It is filed as functional. To be noted: time 24-36 hrs. Also on record: scale not given: the % may be the effect or the level left.

Data set [14] has as its system Plasmodium falciparum. Description: Antiplasmodial activity against synchronized Plasmodium falciparum NF54 assessed as effect on ring stage parasite growth in intraerythrocytic development cycle at 3 times IC50 concentration measured upto 48 hrs of cell cycle by SYBR Green 1 assay. In kind it is functional, organism-based. The following applies: time hrs <=48.
The test system of data set [15] is Plasmodium falciparum. Description: Antiplasmodial activity against synchronized Plasmodium falciparum NF54 assessed as effect on ring stage parasite growth in intraerythrocytic development cycle at 10 times IC50 concentration incubated upto 48 hrs measured after 72 hrs of post synchronization by SYBR Green 1 assay. It is filed as functional, organism-based. To be noted: time hrs <=48.

Data set [16] relates to Plasmodium falciparum. In words: Antiplasmodial activity against Plasmodium falciparum NF54 assessed as reduction in growth in intraerythrocytic development cycle at 3 times of IC50 concentration incubated for 6 hrs measured after 72 hrs of post synchronization […]. It is filed as functional, organism-based. A digest of the protocol:
(§1)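 NF54 asexual parasites tightly synchronized to 0–3hpi. Exposed for 6h at 3× or 10× IC50, starting at 0, 6, 12, 18, 24, 30, 36 or 42hpi. Cells then pelleted, washed in RPMI and returned to culture. Parasitemia counted at 72h post-synchronization on Giemsa-stained thin smears. Survival expressed relative to DMSO. Three independent experiments, one well per condition.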

Data set [17] relates to Plasmodium falciparum. Description: Inhibition of Plasmodium falciparum HDAC activity using nuclear extract assessed as inhibition of acetylation at 1 to 10 uM. The following applies: dose 1-10 µM. In a few lines:
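P. falciparum protein extract (3x10⁻³mg) incubated with compound and 43 µM Tosyl-Gly-Pro-Lys(Ac)-AMC. Buffer: 25mM Tris-HCl pH 8, 140mM NaCl, 3mM KCl, 1mM MgCl₂. Run 45 min at 37°C, then trypsin 15min at RT, then ethanol. Fluorescence read at ex 380/em 460nm. Normalized to DMSO. Duplicates in ≥2 independent experiments.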

Data set [18] concerns Plasmodium falciparum. In words: Inhibition of Plasmodium falciparum DNMT activity using nuclear extract assessed as DNA methylation at 32 uM. A digest of the protocol: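 P. falciparum nuclear extracts tested at 32 µM compound, or the equivalent DMSO. DNA methylation activity normalized to the DMSO sample. Triplicates in two independent experiments.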
Data set [19] has as its target DNA (cytosine-5)-methyltransferase 3A (Homo sapiens) (UniProt Q9Y6K1). In words: Inhibition of human DNMT3A methylation.
Data set [20] deals with HL-60. Description: Cytotoxicity against human HL-60 cells assessed as inhibition of cell proliferation at 32 uM measured after 72 hrs by ATPlite assay. It is filed as functional. A digest of the protocol: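 Cells exposed to compound for 72h; viability read by ATPlite. DMSO control. Technical triplicates, at least two biological replicates. IC50 interpolated from the curves.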
For orientation: In ATP-based viability assays light output follows the ATP content of the culture.

For data set [21], the target named is Histone deacetylase (Homo sapiens) (UniProt Q13547+O15379+Q9UBN7+Q92769+Q9UQL6+Q8WUI4+Q9BY41+Q96DB2+P56524+Q9UKV0+Q969S8). In words: Inhibition of human HDAC activity using nuclear extract of HeLa cells assessed as inhibition of acetylation. In kind it is tissue-based. In a few lines:
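HeLa nuclear extract (3x10⁻³mg) incubated with compound and 43 µM Tosyl-Gly-Pro-Lys(Ac)-AMC. Buffer: 25mM Tris-HCl pH 8, 140mM NaCl, 3mM KCl, 1mM MgCl₂. Run 45 min at 37°C, then trypsin (1mg/mL) 15min at RT, then ethanol. AMC fluorescence read at ex 380/em 460nm. Background subtracted; data normalized to DMSO. Duplicates in ≥2 independent experiments.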

For data set [22], the system named is Plasmodium falciparum. Description: Antiplasmodial activity against Plasmodium falciparum NF54 assessed as reduction in growth in intraerythrocytic development cycle at 10 times of IC50 concentration incubated for 6 hrs measured after 72 hrs of post synchronization […]. It is filed as functional, organism-based. In a few lines: as §1

Calls of active or inactive are those of the source. The calls are words filed in the database; no cut-off is given here.

Sequence of DNA (cytosine-5)-methyltransferase 3A (Homo sapiens) (Q9Y6K1 whole entry, looked up): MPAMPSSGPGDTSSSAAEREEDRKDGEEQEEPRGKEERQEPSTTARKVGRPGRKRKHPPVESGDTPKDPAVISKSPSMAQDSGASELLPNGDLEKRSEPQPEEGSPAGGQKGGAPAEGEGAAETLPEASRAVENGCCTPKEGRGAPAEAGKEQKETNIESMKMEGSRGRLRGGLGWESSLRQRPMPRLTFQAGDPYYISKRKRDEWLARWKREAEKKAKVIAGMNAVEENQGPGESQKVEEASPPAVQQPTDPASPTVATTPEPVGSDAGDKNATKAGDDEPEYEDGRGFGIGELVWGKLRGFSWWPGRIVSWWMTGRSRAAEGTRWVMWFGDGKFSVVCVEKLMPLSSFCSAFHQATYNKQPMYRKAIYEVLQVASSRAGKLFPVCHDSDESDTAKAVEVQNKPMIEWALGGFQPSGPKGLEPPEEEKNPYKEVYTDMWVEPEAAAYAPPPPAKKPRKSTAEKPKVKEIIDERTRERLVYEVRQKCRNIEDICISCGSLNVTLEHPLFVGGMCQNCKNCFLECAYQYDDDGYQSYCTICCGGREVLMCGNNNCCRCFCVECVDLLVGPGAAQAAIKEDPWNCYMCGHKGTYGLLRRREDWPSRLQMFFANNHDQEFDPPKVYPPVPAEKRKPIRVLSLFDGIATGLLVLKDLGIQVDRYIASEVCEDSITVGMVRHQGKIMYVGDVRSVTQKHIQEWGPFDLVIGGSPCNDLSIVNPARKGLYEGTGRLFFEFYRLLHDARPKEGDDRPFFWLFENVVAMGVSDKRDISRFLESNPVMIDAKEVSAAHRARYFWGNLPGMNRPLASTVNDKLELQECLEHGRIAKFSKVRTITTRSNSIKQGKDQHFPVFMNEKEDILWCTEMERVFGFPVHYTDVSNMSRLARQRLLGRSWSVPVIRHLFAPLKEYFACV

As to `O=C(CCCCCCC(=O)Nc1ccc(C(=O)NC2CCNCC2)cc1)NO`, the remaining at 1 h in [1] and in data set [4] was 100% each time. In addition, the IC50 (usually the concentration that inhibits the measured activity by half) worked out at 270 nM in data set [2], 52 nM in data set [3], 480 nM in data set [5] and 100000 nM in [9]. Further, the remaining at 2 h in data set [6] and in data set [10] was 85% in each case. Also, the Activity entry in data set [7] is listed as “<=90%”. In addition, the result in data set [8] and in data set [12] was Active. In addition, the Survival result in data set [11] was “Active”.

For `CCN(CC)CCNC(=O)c1ccc(NC(=O)CCCCCCC(=O)NO)cc1`, the half-maximal inhibitory concentration (IC50) in [2] amounted to 80 nM; in data set [3], 41 nM; in data set [5] it was 380 nM. The Activity result is recorded as “<=85%” in data set [13] and “<=90%” in data set [7]. For the same molecule, the outcome in data set [14], in data set [15], in data set [16], in data set [18] and in data set [22] was inactive. In addition, the result in [17] and in [12] was Active. In addition, in data set [19], the inhibition (as a rule, the share of the control response that was lost under treatment) was “inactive”. In addition, in data set [20], the inhibition at 32 µM worked out at 65%. In addition, the inhibition entry in data set [21] is “Active”.
